Results from ChEMBL document CHEMBL1122064, “Synthesis and biological evaluation of 17-[131I]iodo-9-telluraheptadecanoic acid, a potential imaging agent” (J Med Chem, 1982).

What was measured:
Rattus norvegicus [1] = experiment: Distribution of radioactivity in heart of Fischer 344 female rat after 5 min of intravenous administration; assay type: ADME, organism-based; settings: in vivo
Outline: (§1)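 In female Fischer 344 rats, each animal received about 2.5 µCi of the 123mTe-labelled fatty acid (sp act. ~16 mCi/mmol) in 6% bovine serum albumin through a lateral tail vein. Four rats were used per time point. Excised organs were rinsed, blotted, weighed and counted on a Ge(Li) analyzer. Results are mean (range) % injected dose per gram.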

Rattus norvegicus [2] = experiment: Distribution of radioactivity in kidneys of Fischer 344 female rat after 5 min of intravenous administration; assay type: ADME, organism-based, Kidney; settings: in vivo; outline: as §1
Rattus norvegicus [3] = experiment: Distribution of radioactivity in kidneys of Fischer 344 female rat after 30 min of intravenous administration; assay type: ADME, organism-based, Kidney; settings: in vivo, 0.5 h
Rattus norvegicus [4] = experiment: Distribution of radioactivity in kidneys of Fischer 344 female rat after 60 min of intravenous administration; assay type: ADME, organism-based, Kidney; settings: in vivo, 1 h
Rattus norvegicus [5] = experiment: Distribution of radioactivity in blood of Fischer 344 female rat after 60 min of intravenous administration; assay type: ADME, organism-based; settings: in vivo, 1 h
Rattus norvegicus [6] = experiment: Distribution of radioactivity in liver of Fischer 344 female rat after 30 min of intravenous administration; assay type: ADME, organism-based; settings: in vivo, 0.5 h
Outline: (§2)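 Female Fischer 344 rats, 10-12 weeks, 170-200 g, fed ad libitum. The labelled fatty acid was given in 6% bovine serum albumin via a lateral tail vein under ether anaesthesia. Rats were killed by CO2 anaesthesia and cervical fracture; organs were excised, rinsed, blotted, weighed and counted by Ge(Li) analyzer. Results are mean percent injected dose/g with range.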

Rattus norvegicus [7] = experiment: Distribution of radioactivity in liver of Fischer 344 female rat after 5 min of intravenous administration; assay type: ADME, organism-based; settings: in vivo
Outline: (§3)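 Tracer was the 123mTe-labelled fatty acid, about 2.5 μCi per rat (sp act. ~16 mCi/mmol), given in 6% bovine serum albumin into a lateral tail vein. Female Fischer 344 rats, 10-12 weeks, 170-200 g, four per time point. Excised organs were rinsed, blotted and weighed, then counted by Ge(Li) analyzer, with mean percent injected dose/g and range reported.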

Rattus norvegicus [8] = experiment: Distribution of radioactivity in blood of Fischer 344 female rat after 5 min of intravenous administration; assay type: ADME, organism-based; settings: in vivo; outline: as §1
Rattus norvegicus [9] = experiment: Distribution of radioactivity in lungs of Fischer 344 female rat after 30 min of intravenous administration; assay type: ADME, organism-based, Lung; settings: in vivo, 0.5 h; outline: as §2
Rattus norvegicus [10] = experiment: Distribution of radioactivity in heart of Fischer 344 female rat after 60 min of intravenous administration; assay type: ADME, organism-based; settings: in vivo, 1 h
Rattus norvegicus [11] = experiment: Distribution of radioactivity in lungs of Fischer 344 female rat after 60 min of intravenous administration; assay type: ADME, organism-based, Lung; settings: in vivo, 1 h; outline: as §2
Rattus norvegicus [12] = experiment: Distribution of radioactivity in lungs of Fischer 344 female rat after 5 min of intravenous administration; assay type: ADME, organism-based, Lung; settings: in vivo; outline: as §3
Rattus norvegicus [13] = experiment: Distribution of radioactivity in heart of Fischer 344 female rat after 30 min of intravenous administration; assay type: ADME, organism-based; settings: in vivo, 0.5 h
Rattus norvegicus [14] = experiment: Distribution of radioactivity in blood of Fischer 344 female rat after 30 min of intravenous administration; assay type: ADME, organism-based; settings: in vivo, 0.5 h
Rattus norvegicus [15] = experiment: Distribution of radioactivity in liver of Fischer 344 female rat after 60 min of intravenous administration; assay type: ADME, organism-based; settings: in vivo, 1 h; outline: as §2

For `O=C(O)CCCCCCCC[123Te]CCCCCCCCI`, the Distribution of radioactivity (Rattus norvegicus [1]) was 1.38 dose g-1, the Distribution of radioactivity (Rattus norvegicus [2]) was 1.17 dose g-1 and the Distribution of radioactivity (Rattus norvegicus [3]) was 1.05 dose g-1. It also gave a Distribution of radioactivity (Rattus norvegicus [4]) of 0.99 dose g-1, a Distribution of radioactivity (Rattus norvegicus [5]) of 0.25 dose g-1 and a Distribution of radioactivity (Rattus norvegicus [6]) of 2.11 dose g-1. The Distribution of radioactivity (Rattus norvegicus [7]) was 3.33 dose g-1, the Distribution of radioactivity (Rattus norvegicus [8]) was 0.13 dose g-1 and the Distribution of radioactivity (Rattus norvegicus [9]) was 0.62 dose g-1. For the same compound, the Distribution of radioactivity (Rattus norvegicus [10]) was 1.58 dose g-1, the Distribution of radioactivity (Rattus norvegicus [11]) was 0.56 dose g-1 and the Distribution of radioactivity (Rattus norvegicus [12]) was 0.67 dose g-1. It also gave a Distribution of radioactivity (Rattus norvegicus [13]) of 2.24 dose g-1, a Distribution of radioactivity (Rattus norvegicus [14]) of 0.36 dose g-1 and a Distribution of radioactivity (Rattus norvegicus [15]) of 1.65 dose g-1.
